The first assay concerns Mus musculus. Briefly: percentage decrease in plasma glucose in the ob/ob mouse model at 100 mg/kg/day administered per orally. It is filed as functional. The settings on record: route oral. The method in brief:
(§1)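 Genetically obese C57 B1/6J ob/ob diabetic mice, four to six per group, dosed orally once daily for 4 days. Plasma glucose is expressed as percent change relative to the vehicle-treated group, with p < 0.05 versus vehicle. Changes that are not significant are generally less than -15%. Ciglitazone served as the reference standard.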
As to `C[C@@H](Oc1ccc(-c2ccc(-c3c(Cc4ccccc4)oc4ccccc34)cc2)cc1)C(=O)O`, the Decrease came to 39%.

On to `CCCCc1oc2ccccc2c1C(=O)c1ccc2c(Br)c(OCn3cnnn3)ccc2c1`, for which the Decrease is 25%.

`O=C(O)C(Cc1ccccc1)Oc1ccc(-c2ccc(-c3c(Cc4ccccc4)oc4ccccc34)cc2)cc1` (stereo not drawn): the Decrease was 40%.

Turning to `CCCCc1sc2ccccc2c1-c1ccc(-c2ccc(O[C@@H](C(=O)O)c3ccccc3)cc2)cc1`, the Decrease was determined as 28%.

On to `CCCCc1oc2ccccc2c1Cc1ccc2c(Br)c(OC(Cc3ccccc3)C(=O)O)ccc2c1` (stereo not drawn), for which the Decrease was 26%.

On to `CCCCc1oc2ccccc2c1-c1ccc(-c2ccc(OC(Cc3ccccc3)C(=O)O)cc2)cc1` (stereo not drawn), for which the Decrease is recorded as 34%.

As for `CC(Cc1ccccc1)(Oc1ccc(-c2ccc(-c3c(Cc4ccccc4)oc4ccccc34)cc2)cc1)C(=O)O` (stereo not drawn), the Decrease was found to be 28%.

On to `O=C(O)[C@@H](Cc1ccccc1)Oc1ccc(-c2ccc(-c3c(Cc4ccccc4)oc4ccccc34)cc2)cc1`, for which the Decrease turned out to be 35%.

As for `O=C(O)c1ccc(S(=O)(=O)Oc2c(Br)cc(-c3ccc(-c4c(Cc5ccccc5)sc5ccccc45)cc3)cc2Br)cc1O`, the Decrease is 25%.

Turning to `O=C(O)[C@@H](Cc1ccccc1)Oc1ccc(-c2ccc(-c3c(Cc4ccccc4)sc4ccccc34)cc2)cc1`, the Decrease worked out at 37%.

Take `CCCCc1sc2ccccc2c1-c1ccc(-c2ccc(O[C@H](Cc3ccccc3)C(=O)O)cc2)cc1`: the Decrease came to 27%.

The subject of a further assay is Mus musculus. Briefly: percentage decrease in plasma glucose in the ob/ob mouse model at 25 mg/Kg/day administered per orally. It is filed as functional.
Conditions: not given
The method in brief: as §1
On to `COc1ccc(Cc2sc3ccccc3c2-c2ccc(-c3ccc(O[C@H](Cc4ccccc4)C(=O)O)cc3)cc2)cc1OC`, for which the Decrease was 24%.

As to `Cc1oc(-c2ccc(C(F)(F)F)cc2)nc1-c1ccc(-c2ccc(OC(Cc3ccccc3)C(=O)O)cc2)cc1` (stereo not drawn), the Decrease came to 27%.

For the compound `C[C@@H](Oc1ccc(-c2ccc(-c3c(Cc4ccccc4)oc4ccccc34)cc2)cc1)C(=O)O`, the Decrease was -1%.

On to `COc1ccc(Cc2sc3ccccc3c2-c2ccc(-c3ccc(O[C@H](Cc4ccccc4)C(=O)O)cc3)cc2)c(OC)c1`, for which the Decrease is recorded as 24%.

As to `O=C(O)[C@@H](Cc1ccccc1)Oc1ccc(-c2ccc(-c3c(Cc4ccc(O)cc4O)sc4ccccc34)cc2)cc1`, the Decrease amounted to 20%.

In the case of `CC(Cc1ccccc1)(Oc1ccc(-c2ccc(-c3c(Cc4ccccc4)oc4ccccc34)cc2)cc1)C(=O)O` (stereo not drawn), the Decrease is 30%.

For `O=C(O)CCNc1cc(-c2ccc(-c3c(Cc4ccccc4)oc4ccccc34)cc2)ccc1OCCc1ccccc1`, the Decrease came out at 17%.

Regarding `COc1ccc(-c2cc(-c3ccc(-c4c(Cc5ccccc5)sc5ccccc45)cc3)cc(Br)c2OCC(=O)O)cc1`, the Decrease is 30%.

For the compound `O=C(O)c1ccc(S(=O)(=O)Oc2ccc(-c3ccc(-c4c(Cc5ccccc5)oc5ccccc45)cc3)cc2)cc1O`, the Decrease was determined as 18%.

On to `CCCCCCC(Oc1c(Br)cc(-c2ccc(-c3c(Cc4ccccc4)oc4ccccc34)cc2)cc1Br)C(=O)O` (stereo not drawn), for which the Decrease turned out to be 27%.

Consider `COc1ccc(-c2cc(-c3ccc(-c4c(Cc5ccccc5)sc5ccccc45)cc3)cc(-c3ccc(OC)cc3)c2OCC(=O)O)cc1`, for which the Decrease is on record as 26%.

The next assay addresses T1, Tyrosine-protein phosphatase non-receptor type 1 (Homo sapiens, UniProt P18031).
T1 sequence (P18031 whole entry): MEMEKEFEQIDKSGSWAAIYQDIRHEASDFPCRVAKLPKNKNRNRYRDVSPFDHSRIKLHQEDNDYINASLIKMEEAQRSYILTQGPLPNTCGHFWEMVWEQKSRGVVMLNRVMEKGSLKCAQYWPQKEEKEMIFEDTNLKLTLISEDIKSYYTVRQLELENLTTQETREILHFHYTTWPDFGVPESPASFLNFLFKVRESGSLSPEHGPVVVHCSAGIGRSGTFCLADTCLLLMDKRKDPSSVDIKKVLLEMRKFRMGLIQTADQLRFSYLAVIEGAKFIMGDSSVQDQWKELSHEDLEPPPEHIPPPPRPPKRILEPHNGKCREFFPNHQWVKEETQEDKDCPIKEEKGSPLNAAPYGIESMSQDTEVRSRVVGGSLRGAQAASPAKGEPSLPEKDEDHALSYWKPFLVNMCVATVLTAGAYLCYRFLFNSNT
Briefly: In vitro inhibitory activity against human recombinant protein tyrosine phosphatase 1b (PTP1B).
Conditions: not given
A digest of the protocol:
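Recombinant human PTP1B, diluted in pH 7.4 Tris-HCl/EDTA/β-mercaptoethanol buffer, preincubated 10 min at 37 °C with compound in HEPES pH 7.4. Reaction ran 30 min at 37 °C. Released phosphate was read by malachite green-ammonium molybdate at 650 nm, in quadruplicate. IC50 came from four-parameter logistic regression.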
For `O=C(O)c1ccc(COc2ccc(-c3ccc(-c4c(Cc5ccccc5)oc5ccccc45)cc3)cc2)cc1`, the IC50 is 360 nM.

As to `O=C(O)CCCOc1ccc(-c2ccc(-c3c(Cc4ccccc4)sc4ccccc34)cc2)cc1Br`, the concentration for half-maximal inhibition (IC50) worked out at 170 nM.

Turning to `CCCCc1oc2ccccc2c1Cc1ccc2cc(O)ccc2c1`, the IC50 stood at 1300 nM.

For the compound `COc1ccc(Cc2sc3ccccc3c2-c2ccc(-c3ccc(O[C@H](Cc4ccccc4)C(=O)O)cc3)cc2)cc1OC`, the half-inhibitory concentration (IC50) was determined as 120 nM.

As for `O=C(O)COc1c(Br)cc(-c2ccc(-c3c(Cc4ccccc4)sc4ccccc34)cc2)cc1Br`, the IC50 is 100 nM.

As for `CCCCc1oc2ccccc2c1Cc1ccc2c(I)c(OC(Cc3ccccc3)C(=O)O)ccc2c1` (stereo not drawn), the IC50 amounted to 320 nM.

Consider `Cc1ccc2oc(Cc3ccccc3)c(-c3ccc(-c4ccc(O[C@H](Cc5ccccc5)C(=O)O)cc4)cc3)c2c1`, for which the IC50 was 410 nM.

As to `O=C(O)c1ccccc1C(=O)NCCC(Oc1c(Br)cc(-c2ccc(-c3c(Cc4ccccc4)sc4ccccc34)cc2)cc1Br)C(=O)O` (stereo not drawn), the IC50 is 180 nM.

As for `COC(=O)C(CCNC(=O)c1ccccc1C(=O)O)Oc1c(Br)cc(-c2ccc(-c3c(Cc4ccccc4)sc4ccccc34)cc2)cc1Br` (stereo not drawn), the 50% inhibitory concentration (IC50) came out at 54 nM.

In the case of `CCCCc1oc2ccccc2c1C(=O)c1ccc2c(Br)c(OCn3cnnn3)ccc2c1`, the IC50 came to 1100 nM.

`O=C(O)COc1ccc(-c2ccc(-c3c(Cc4ccccc4)sc4ccccc34)cc2)cc1-c1ccccc1`: the half-inhibitory concentration (IC50) was 100 nM.

As for `O=C(O)c1ccccc1C(=O)Nc1cc(-c2ccc(-c3c(Cc4ccccc4)oc4ccccc34)cc2)ccc1O`, the IC50 was 160 nM.

For the compound `O=C(O)c1ccc(S(=O)(=O)Oc2ccc(-c3ccc(-c4c(Cc5ccccc5)oc5ccccc45)cc3)cc2C2CCCC2)cc1O`, the IC50 is 28 nM.

As to `O=C(O)[C@H](CCN1C(=O)c2ccccc2C1=O)Oc1ccc(-c2ccc(-c3c(Cc4ccccc4)oc4ccccc34)cc2)cc1`, the concentration for half-maximal inhibition (IC50) came to 340 nM.

Consider `CCCCc1oc2ccccc2c1C(=O)c1ccc2c(Br)c(OC(Cc3ccccc3)C(=O)O)ccc2c1` (stereo not drawn), for which the IC50 worked out at 1200 nM.

Consider `CC[C@H](Oc1c(Br)cc(-c2ccc(-c3c(Cc4ccccc4)oc4ccccc34)cc2)cc1Br)C(=O)O`, for which the half-inhibitory concentration (IC50) was found to be 130 nM.

Consider `CCCCc1sc2ccccc2c1-c1ccc(-c2ccc(O[C@@H](C(=O)O)c3ccccc3)cc2)cc1`, for which the IC50 came out at 110 nM.

Consider `COc1ccc(-c2cc(-c3ccc(-c4c(Cc5ccccc5)sc5ccccc45)cc3)ccc2O[C@H](Cc2ccccc2)C(=O)O)cc1`, for which the 50% inhibitory concentration (IC50) amounted to 53 nM.

Consider `O=C(O)[C@H](CCc1ccccc1)Oc1ccc(-c2ccc(-c3c(Cc4ccccc4)oc4ccccc34)cc2)cc1`, for which the IC50 was 220 nM.

As to `CCCCc1oc2ccccc2c1C(O)c1ccc2cc(O)ccc2c1` (stereo not drawn), the IC50 stood at 1100 nM.

`Cc1oc(-c2ccc(C(F)(F)F)cc2)nc1-c1ccc(-c2ccc(OCn3cnnn3)cc2)cc1`: the IC50 is 900 nM.

`O=C(O)[C@@H](Cc1ccccc1)Oc1ccc(-c2ccc(-c3c(Cc4ccc(O)cc4O)sc4ccccc34)cc2)cc1`: the concentration for half-maximal inhibition (IC50) came out at 120 nM.

As for `O=C(O)[C@@H](Cc1ccccc1)Oc1ccc(-c2ccc(-c3c(Cc4ccc(F)cc4)sc4ccccc34)cc2)cc1`, the IC50 is 120 nM.

Consider `CCCCc1sc2ccccc2c1-c1ccc(-c2ccc(O)cc2)cc1`, for which the IC50 came to 700 nM.

As for `O=C(O)CNc1cc(-c2ccc(-c3c(Cc4ccccc4)oc4ccccc34)cc2)ccc1OCCc1ccccc1`, the half-inhibitory concentration (IC50) was 82 nM.

For the compound `O=C(O)[C@H](Cc1ccccc1)Oc1ccc(-c2ccc(-c3c(Cc4ccccc4)oc4ccccc34)cc2)cc1C1CCCC1`, the IC50 was found to be 55 nM.

As for `O=C(O)COc1ccc(-c2ccc(-c3c(Cc4ccccc4)oc4ccccc34)cc2)cc1C1CCCC1`, the IC50 came out at 170 nM.

Turning to `O=C(O)CCNc1cc(-c2ccc(-c3c(Cc4ccccc4)oc4ccccc34)cc2)ccc1OCCc1ccccc1`, the IC50 came to 140 nM.

In the case of `CCCCc1oc2ccccc2c1Cc1ccc(-c2ccc(OCn3cnnn3)cc2)cc1`, the IC50 was 510 nM.

For the compound `CCCCc1oc2ccccc2c1Cc1ccc2c(Br)c(OCC(=O)O)ccc2c1`, the IC50 was 1400 nM.

Regarding `O=C(O)C(CCN1C(=O)c2ccccc2C1=O)Oc1c(Br)cc(-c2ccc(-c3c(Cc4ccccc4)sc4ccccc34)cc2)cc1Br` (stereo not drawn), the IC50 is 44 nM.

Take `COc1cccc(-c2cc(-c3ccc(-c4c(Cc5ccccc5)sc5ccccc45)cc3)ccc2OCC(=O)O)c1OC`: the IC50 came to 71 nM.

Take `O=C(O)[C@H](Cc1ccccc1)Oc1ccc(-c2ccc(-c3c(Cc4ccccc4)oc4ccc(F)cc34)cc2)cc1`: the half-inhibitory concentration (IC50) stood at 130 nM.

In the case of `CCOc1ccc(-c2cc(-c3ccc(-c4c(Cc5ccccc5)sc5ccccc45)cc3)ccc2OCC(=O)O)cc1`, the IC50 was 52 nM.

On to `O=C(O)[C@H](Cc1ccccc1)Oc1ccc(-c2ccc(-c3c(Cc4ccccc4)oc4ncccc34)cc2)cc1`, for which the 50% inhibitory concentration (IC50) is 590 nM.

`Cc1oc(-c2ccc(C(F)(F)F)cc2)nc1-c1cccc(-c2ccc(OC(Cc3ccccc3)C(=O)O)cc2)c1` (stereo not drawn): the IC50 amounted to 1600 nM.

With `CCCCc1oc2ccccc2c1Cc1ccc2c(Br)c(OCn3cnnn3)ccc2c1`, the IC50 was 700 nM.

As for `CCCCCCC(Oc1c(Br)cc(-c2ccc(-c3c(Cc4ccccc4)oc4ccccc34)cc2)cc1Br)C(=O)O` (stereo not drawn), the 50% inhibitory concentration (IC50) is 23 nM.

With `O=C(c1ccccc1)c1oc2ccccc2c1-c1ccc(-c2ccc(O)cc2)cc1`, the half-inhibitory concentration (IC50) was 740 nM.

`CC(=O)Oc1cc(S(=O)(=O)Oc2ccc(-c3ccc(-c4coc5ccccc45)cc3)cc2)ccc1C(=O)O`: the IC50 was found to be 1160 nM.

With `Oc1ccc(-c2ccc(-c3c(Cc4ccc(O)cc4O)sc4ccccc34)cc2)cc1`, the 50% inhibitory concentration (IC50) was 580 nM.

For the compound `O=C(O)[C@@H](Cc1ccccc1)Oc1ccc(-c2ccc(-c3c(Cc4nccs4)sc4ccccc34)cc2)cc1`, the 50% inhibitory concentration (IC50) turned out to be 1160 nM.

For `CCCCc1oc2ccccc2c1Cc1ccc2c(I)c(O)ccc2c1`, the IC50 turned out to be 380 nM.

`Oc1c(I)cc(-c2ccc(-c3c(Cc4ccccc4)sc4ccccc34)cc2)cc1I`: the IC50 came to 520 nM.

`O=C(O)[C@@H](Cc1ccccc1)Oc1ccc(-c2ccc(-c3oc4ccccc4c3Cc3ccccc3)cc2)cc1`: the half-inhibitory concentration (IC50) turned out to be 350 nM.

On to `COc1ccc(-c2cc(-c3ccc(-c4c(Cc5ccccc5)sc5ccccc45)cc3)cc(Br)c2OCC(=O)O)c(OC)c1`, for which the IC50 stood at 47 nM.

Consider `Oc1ccc(Cc2sc3ccccc3c2-c2ccc(-c3ccc(O)cc3)cc2)cc1`, for which the IC50 came out at 1080 nM.

As for `Cc1oc(-c2ccc(C(F)(F)F)cc2)nc1-c1ccc2c(Br)c(OCC(=O)O)ccc2c1`, the IC50 amounted to 1300 nM.

On to `CCCCc1sc2ccccc2c1-c1ccc(-c2ccc(O[C@H](Cc3ccccc3)C(=O)O)cc2)cc1`, for which the IC50 was 170 nM.

Turning to `Oc1ccc(-c2ccc(-c3c(Cc4ccccc4)oc4ccccc34)cc2)cc1`, the IC50 stood at 920 nM.

On to `O=C(O)[C@@H](Cc1ccccc1)Oc1ccc(-c2ccc(-c3c(Cc4ccccc4)sc4ccccc34)cc2)cc1-c1ccc(Cl)cc1`, for which the IC50 was determined as 52 nM.

For orientation: IC50 means the concentration needed to halve the response being measured.
